ChEMBL document CHEMBL4334451, “Natural Alkaloid Berberine Activity against Pseudomonas aeruginosa MexXY-Mediated Aminoglycoside Resistance: In Silico and in Vitro Studies” (J Nat Prod, 2019)
Activity calls are given as the source filed them.

What was measured:
Format in all cases: protein-complex assay
[1] = target: T1, MexXY/OprM (Pseudomonas aeruginosa (strain ATCC 15692 / DSM 22644 / CIP 104116 / JCM14847 / LMG 12228 / 1C / PRS 101 / PAO1)) (UniProt Q51487+Q9ZNG9+Q9ZNG8); assay: Inhibition of MexXY/OPRM in Pseudomonas aeruginosa C9 assessed as reduction in bacterial resistance to tobramycin by measuring tobramycin MIC at 80 ug/ml incubated for 24 to 48 hrs by broth microdilution method (reference value: 2 ug/ml)
Summary of the method: (§1)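 Broth microdilution per CLSI, with P. aeruginosa ATCC 27853 as reference strain, in 2-fold dilution series. Plates were incubated at 37°C and read for visible growth at 24 and 48 h. Berberine stock was in 50% DMSO/50% methanol, with final DMSO kept near 1%. Berberine was tested at 10–320 µg/ml, alone or at a fixed level with serial tobramycin.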

[2] = target: T1, MexXY/OprM (Pseudomonas aeruginosa (strain ATCC 15692 / DSM 22644 / CIP 104116 / JCM14847 / LMG 12228 / 1C / PRS 101 / PAO1)); assay: Inhibition of MexXY/OPRM in Pseudomonas aeruginosa C15 assessed as reduction in bacterial resistance to tobramycin by measuring tobramycin MIC at 80 ug/ml incubated for 24 to 48 hrs by broth microdilution method (reference value: 8 ug/ml)
[3] = target: T1, MexXY/OprM (Pseudomonas aeruginosa (strain ATCC 15692 / DSM 22644 / CIP 104116 / JCM14847 / LMG 12228 / 1C / PRS 101 / PAO1)); assay: Inhibition of MexXY/OPRM in Pseudomonas aeruginosa C30 assessed as reduction in bacterial resistance to tobramycin by measuring tobramycin MIC at 80 ug/ml incubated for 24 to 48 hrs by broth microdilution method (reference value: 8 ug/ml)
[4] = target: T1, MexXY/OprM (Pseudomonas aeruginosa (strain ATCC 15692 / DSM 22644 / CIP 104116 / JCM14847 / LMG 12228 / 1C / PRS 101 / PAO1)); assay: Inhibition of MexXY/OPRM in Pseudomonas aeruginosa C31 assessed as reduction in bacterial resistance to tobramycin by measuring tobramycin MIC at 80 ug/ml incubated for 24 to 48 hrs by broth microdilution method (reference value: 8 ug/ml)
[5] = target: T1, MexXY/OprM (Pseudomonas aeruginosa (strain ATCC 15692 / DSM 22644 / CIP 104116 / JCM14847 / LMG 12228 / 1C / PRS 101 / PAO1)); assay: Inhibition of MexXY/OPRM in Pseudomonas aeruginosa C59 assessed as reduction in bacterial resistance to tobramycin by measuring tobramycin MIC at 80 ug/ml incubated for 24 to 48 hrs by broth microdilution method (reference value: 64 ug/ml)
[6] = target: T1, MexXY/OprM (Pseudomonas aeruginosa (strain ATCC 15692 / DSM 22644 / CIP 104116 / JCM14847 / LMG 12228 / 1C / PRS 101 / PAO1)); assay: Inhibition of MexXY/OPRM in Pseudomonas aeruginosa C61 assessed as reduction in bacterial resistance to tobramycin by measuring tobramycin MIC at 80 ug/ml incubated for 24 to 48 hrs by broth microdilution method (reference value: 64 ug/ml)
[7] = target: T1, MexXY/OprM (Pseudomonas aeruginosa (strain ATCC 15692 / DSM 22644 / CIP 104116 / JCM14847 / LMG 12228 / 1C / PRS 101 / PAO1)); assay: Inhibition of MexXY/OPRM in Pseudomonas aeruginosa C95 assessed as reduction in bacterial resistance to tobramycin by measuring tobramycin MIC at 80 ug/ml incubated for 24 to 48 hrs by broth microdilution method (reference value: 32 ug/ml); summary of the method: as §1
[8] = target: T1, MexXY/OprM (Pseudomonas aeruginosa (strain ATCC 15692 / DSM 22644 / CIP 104116 / JCM14847 / LMG 12228 / 1C / PRS 101 / PAO1)); assay: Inhibition of MexXY/OPRM in Pseudomonas aeruginosa C98 assessed as reduction in bacterial resistance to tobramycin by measuring tobramycin MIC at 80 ug/ml incubated for 24 to 48 hrs by broth microdilution method (reference value: 64 ug/ml); summary of the method: as §1
[9] = target: T1, MexXY/OprM (Pseudomonas aeruginosa (strain ATCC 15692 / DSM 22644 / CIP 104116 / JCM14847 / LMG 12228 / 1C / PRS 101 / PAO1)); assay: Inhibition of MexXY/OPRM in Pseudomonas aeruginosa C67 assessed as reduction in bacterial resistance to tobramycin by measuring tobramycin MIC at 80 ug/ml incubated for 24 to 48 hrs by broth microdilution method (reference value: 16 ug/ml)
[10] = target: T1, MexXY/OprM (Pseudomonas aeruginosa (strain ATCC 15692 / DSM 22644 / CIP 104116 / JCM14847 / LMG 12228 / 1C / PRS 101 / PAO1)); assay: Inhibition of MexXY/OPRM in Pseudomonas aeruginosa C95 assessed as reduction in bacterial resistance to tobramycin by measuring increase in tobramycin-mediated bactericidal activity at 80 ug/ml in presence of 0.5XMIC tobramycin measured after 4 hrs by Time-kill curve analysis
[11] = target: T1, MexXY/OprM (Pseudomonas aeruginosa (strain ATCC 15692 / DSM 22644 / CIP 104116 / JCM14847 / LMG 12228 / 1C / PRS 101 / PAO1)); assay: Inhibition of MexXY/OPRM in Pseudomonas aeruginosa PA14 assessed as bacterial growth up to 320 ug/ml incubated for 24 to 48 hrs by broth microdilution method; summary of the method: as §1
[12] = target: T1, MexXY/OprM (Pseudomonas aeruginosa (strain ATCC 15692 / DSM 22644 / CIP 104116 / JCM14847 / LMG 12228 / 1C / PRS 101 / PAO1)); assay: Inhibition of MexXY/OPRM in Pseudomonas aeruginosa K767 assessed as bacterial growth up to 320 ug/ml incubated for 24 to 48 hrs by broth microdilution method; summary of the method: as §1
[13] = target: T1, MexXY/OprM (Pseudomonas aeruginosa (strain ATCC 15692 / DSM 22644 / CIP 104116 / JCM14847 / LMG 12228 / 1C / PRS 101 / PAO1)); assay: Inhibition of MexXY/OPRM in Pseudomonas aeruginosa C31 assessed as bacterial growth up to 320 ug/ml incubated for 24 to 48 hrs by broth microdilution method
Summary of the method: (§2)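 Broth microdilution following CLSI guidelines, with P. aeruginosa ATCC 27853 as reference strain. Berberine was tested at 2-fold concentrations from 10 to 320 µg/ml, dissolved in 50% DMSO/50% methanol, with the top concentration set to keep final DMSO close to 1%. Plates were incubated at 37°C and read for visible growth at 24 and 48 h.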

[14] = target: T1, MexXY/OprM (Pseudomonas aeruginosa (strain ATCC 15692 / DSM 22644 / CIP 104116 / JCM14847 / LMG 12228 / 1C / PRS 101 / PAO1)); assay: Inhibition of MexXY/OPRM in Pseudomonas aeruginosa C54 assessed as bacterial growth up to 320 ug/ml incubated for 24 to 48 hrs by broth microdilution method; summary of the method: as §2
[15] = target: T1, MexXY/OprM (Pseudomonas aeruginosa (strain ATCC 15692 / DSM 22644 / CIP 104116 / JCM14847 / LMG 12228 / 1C / PRS 101 / PAO1)); assay: Inhibition of MexXY/OPRM in Pseudomonas aeruginosa C60 assessed as bacterial growth up to 320 ug/ml incubated for 24 to 48 hrs by broth microdilution method; summary of the method: as §2
[16] = target: T1, MexXY/OprM (Pseudomonas aeruginosa (strain ATCC 15692 / DSM 22644 / CIP 104116 / JCM14847 / LMG 12228 / 1C / PRS 101 / PAO1)); assay: Inhibition of MexXY/OPRM in Pseudomonas aeruginosa C61 assessed as bacterial growth up to 320 ug/ml incubated for 24 to 48 hrs by broth microdilution method; summary of the method: as §2
[17] = target: T1, MexXY/OprM (Pseudomonas aeruginosa (strain ATCC 15692 / DSM 22644 / CIP 104116 / JCM14847 / LMG 12228 / 1C / PRS 101 / PAO1)); assay: Inhibition of MexXY/OPRM in Pseudomonas aeruginosa C73 assessed as bacterial growth up to 320 ug/ml incubated for 24 to 48 hrs by broth microdilution method; summary of the method: as §2
[18] = target: T1, MexXY/OprM (Pseudomonas aeruginosa (strain ATCC 15692 / DSM 22644 / CIP 104116 / JCM14847 / LMG 12228 / 1C / PRS 101 / PAO1)); assay: Inhibition of MexXY/OPRM in Pseudomonas aeruginosa C76 assessed as bacterial growth up to 320 ug/ml incubated for 24 to 48 hrs by broth microdilution method; summary of the method: as §2
[19] = target: T1, MexXY/OprM (Pseudomonas aeruginosa (strain ATCC 15692 / DSM 22644 / CIP 104116 / JCM14847 / LMG 12228 / 1C / PRS 101 / PAO1)); assay: Inhibition of MexXY/OPRM in Pseudomonas aeruginosa C84 assessed as bacterial growth up to 320 ug/ml incubated for 24 to 48 hrs by broth microdilution method; summary of the method: as §1
[20] = target: T1, MexXY/OprM (Pseudomonas aeruginosa (strain ATCC 15692 / DSM 22644 / CIP 104116 / JCM14847 / LMG 12228 / 1C / PRS 101 / PAO1)); assay: Inhibition of MexXY/OPRM in Pseudomonas aeruginosa AR51 assessed as bacterial growth up to 320 ug/ml incubated for 24 to 48 hrs by broth microdilution method; summary of the method: as §2
[21] = target: T1, MexXY/OprM (Pseudomonas aeruginosa (strain ATCC 15692 / DSM 22644 / CIP 104116 / JCM14847 / LMG 12228 / 1C / PRS 101 / PAO1)); assay: Inhibition of MexXY/OPRM in Pseudomonas aeruginosa C67 assessed as bacterial growth up to 320 ug/ml incubated for 24 to 48 hrs by broth microdilution method; summary of the method: as §2
[22] = target: T1, MexXY/OprM (Pseudomonas aeruginosa (strain ATCC 15692 / DSM 22644 / CIP 104116 / JCM14847 / LMG 12228 / 1C / PRS 101 / PAO1)); assay: Inhibition of MexXY/OPRM in Pseudomonas aeruginosa C70 assessed as reduction in bacterial resistance to tobramycin by measuring fold reduction in tobramycin MIC at 80 ug/ml incubated for 24 to 48 hrs by broth microdilution method
[23] = target: T1, MexXY/OprM (Pseudomonas aeruginosa (strain ATCC 15692 / DSM 22644 / CIP 104116 / JCM14847 / LMG 12228 / 1C / PRS 101 / PAO1)); assay: Inhibition of MexXY/OPRM in Pseudomonas aeruginosa C93 assessed as reduction in bacterial resistance to tobramycin by measuring fold reduction in tobramycin MIC at 80 ug/ml incubated for 24 to 48 hrs by broth microdilution method
Summary of the method: (§3)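 Tobramycin MIC by CLSI broth microdilution at 37°C, read at 24 and 48 h, with and without a fixed berberine concentration selected from checkerboard assays. Berberine stock was in 50% DMSO/50% methanol, final DMSO about 1%. A 2-fold decrease in tobramycin MIC was scored as synergy.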

[24] = target: T1, MexXY/OprM (Pseudomonas aeruginosa (strain ATCC 15692 / DSM 22644 / CIP 104116 / JCM14847 / LMG 12228 / 1C / PRS 101 / PAO1)); assay: Inhibition of MexXY/OPRM in Pseudomonas aeruginosa C95 assessed as reduction in bacterial resistance to tobramycin by measuring fold reduction in tobramycin MIC at 80 ug/ml incubated for 24 to 48 hrs by broth microdilution method; summary of the method: as §3

COc1ccc2cc3[n+](cc2c1OC)CCc1cc2c(cc1-3)OCO2 [BERBERINE]
1 µg/mL: MIC [1]
16 µg/mL: MIC [6] | MIC [9]
8 µg/mL: MIC [2] | MIC [3] | MIC [4]
> 2: fold change (FC) [22] | fold change (FC) [23] | fold change (FC) [24]
32 µg/mL: MIC [5] | MIC [8]
active: inhibition [10]
4 µg/mL: MIC [7]
inactive: inhibition [11] | inhibition [12] | inhibition [13] | inhibition [14] | inhibition [15] | inhibition [16] | inhibition [17] | inhibition [18] | inhibition [19] | inhibition [20] | inhibition [21]
